Assay results: ChEMBL document CHEMBL1153000, “Berbamine derivatives: a novel class of compounds for anti-leukemia activity” (Eur J Med Chem, 2009)
The source made the active and inactive calls. No cut-off for these calls is given here.

Key:
K562 [1] = test: Inhibition of NF-kappaB translocation from cytoplasm to nucleus in human imatinib-resistant K562 leukemia cells expressing p210Bcr/Ab assessed as disappearance of NF-kappaB p65/relA subunit nuclear level at 0.5 ug/ml after 24 hrs by Western blot analysis; type: functional, cell-based
How it was run: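 Leukemia cells were exposed for 24 h (berbamine 8 µg/ml; derivatives 0.5 µg/ml). Nuclear levels of NF-κB p65/relA were analysed by immunoblot with lamin as the nuclear loading control, and total p65 was also assessed.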

K562 [2] = test: Cell cycle arrest in human imatinib-resistant K562 leukemia cells expressing p210Bcr/Ab assessed as accumulation at G0/G1 phase at 2 ug/ml after 48 hrs by flow cytometry; type: functional
How it was run: (§1)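 K562-R cells (MDR1-expressing) were treated with 1.0 or 2.0 µg/ml for 48 h, then harvested, PBS-washed, fixed in ice-cold 70% ethanol at 4 °C overnight, and stained with 50 µg/ml propidium iodide. Flow cytometry gave the percentage of cells in G0/G1, S and G2/M, with the sub-G1 fraction scored as apoptotic.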

K562 [3] = test: Cell cycle arrest in human imatinib-resistant K562 leukemia cells expressing p210Bcr/Ab assessed as accumulation at G0/G1 phase at 1 ug/ml after 48 hrs by flow cytometry; type: functional; how it was run: as §1
K562 [4] = test: Cell cycle arrest in human imatinib-resistant K562 leukemia cells expressing p210Bcr/Ab assessed as accumulation at S phase at 1 ug/ml after 48 hrs by flow cytometry; type: functional; how it was run: as §1
K562 [5] = test: Cell cycle arrest in human imatinib-resistant K562 cells assessed as accumulation at G2/M phase at 2 ug/ml after 48 hrs by flow cytometry; type: functional; how it was run: as §1
K562 [6] = test: Cell cycle arrest in human imatinib-resistant K562 leukemia cells expressing p210Bcr/Ab assessed as accumulation at S phase at 2 ug/ml after 48 hrs by flow cytometry; type: functional; how it was run: as §1
K562 [7] = test: Induction of apoptosis in human imatinib-resistant K562 cells expressing p210Bcr/Abl at 1 ug/ml after 48 hrs by flow cytometry; type: functional; how it was run: as §1
K562 [8] = test: Inhibition of NF-kappaB translocation from cytoplasm to nucleus in human imatinib-resistant K562 leukemia cells expressing p210Bcr/Ab assessed as disappearance of NF-kappaB p65/relA subunit nuclear level at 0.5 ug/ml after 24 hrs by Western blot analysis
K562 [9] = test: Induction of apoptosis in human imatinib-resistant K562 leukemia cells expressing p210Bcr/Abl at 2 ug/ml after 48 hrs by flow cytometry; type: functional; how it was run: as §1
K562 [10] = test: Cytotoxicity against human imatinib-resistant K562 leukemia cells expressing p210Bcr/Abl and MDR1 at 48 hrs by MTT assay; type: functional, cell-based; conditions: K562, 48 h
How it was run: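 Cells were cultured with 100 µg/ml streptomycin at 37 °C in a humidified 95% air/5% CO2 incubator. Viability was read by MTT after 48 h exposure and counts were taken by hemocytometer. IC50 is the mean of three independent determinations.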

K562 [11] = test: Cell cycle arrest in human imatinib-resistant K562 leukemia cells expressing p210Bcr/Ab assessed as accumulation at G2/M phase at 1 ug/ml after 48 hrs by flow cytometry; type: functional; how it was run: as §1

| SMILES | IC50 (K562 [10]) [nM] | also measured |
| --- | --- | --- |
| COc1cc2c3cc1Oc1c(OC)c(OC)cc4c1[C@@H](Cc1ccc(OC(=O)c5ccccc5C)c(c1)Oc1ccc(cc1)C[C@@H]3N(C)CC2)N(C)CC4 | 690 | inhibition (K562 [1]): Active; Activity (K562 [2]): 20.04%; Activity (K562 [3]): 32.37%; Activity (K562 [4]): 29.28%; Activity (K562 [5]): 6.01%; Activity (K562 [6]): 22.89%; Activity (K562 [7]): 31.71%; inhibition (K562 [8]): Active; Activity (K562 [9]): 51.91%; Activity (K562 [11]): 7.3% |
| COc1cc2c3cc1Oc1c(OC)c(OC)cc4c1[C@@H](Cc1ccc(OC(=O)c5cccc(C(F)(F)F)c5)c(c1)Oc1ccc(cc1)C[C@@H]3N(C)CC2)N(C)CC4 | 890 |  |
| COc1cc2c3cc1Oc1c(OC)c(OC)cc4c1[C@@H](Cc1ccc(OC(=O)c5ccc([N+](=O)[O-])cc5)c(c1)Oc1ccc(cc1)C[C@@H]3N(C)CC2)N(C)CC4 [E6 BERBAMINE] | 2130 |  |
| COc1cc2c3cc1Oc1c(OC)c(OC)cc4c1[C@@H](Cc1ccc(OCc5ccc(Cl)nc5)c(c1)Oc1ccc(cc1)C[C@@H]3N(C)CC2)N(C)CC4 | 400 |  |
| COc1cc2c3cc1Oc1c(OC)c(OC)cc4c1[C@@H](Cc1ccc(OC(=O)C(C)(C)C)c(c1)Oc1ccc(cc1)C[C@@H]3N(C)CC2)N(C)CC4 | 1010 |  |
| COc1cc2c3cc1Oc1c(OC)c(OC)cc4c1[C@@H](Cc1ccc(OC(=O)c5ccccc5)c(c1)Oc1ccc(cc1)C[C@@H]3N(C)CC2)N(C)CC4 | 2160 |  |
| COc1cc2c3cc1Oc1c(OC)c(OC)cc4c1[C@@H](Cc1ccc(OC(=O)c5cc(OC)c(OC)c(OC)c5)c(c1)Oc1ccc(cc1)C[C@@H]3N(C)CC2)N(C)CC4 | 690 | inhibition (K562 [1]): Active; inhibition (K562 [8]): Active |
| COc1cc2c3cc1Oc1c(OC)c(OC)cc4c1[C@@H](Cc1ccc(OC(=O)c5cc([N+](=O)[O-])cc([N+](=O)[O-])c5)c(c1)Oc1ccc(cc1)C[C@@H]3N(C)CC2)N(C)CC4 | 3750 |  |
| COc1cc2c3cc1Oc1c(OC)c(OC)cc4c1[C@@H](Cc1ccc(OCc5cc(OC)c(OC)c(OC)c5)c(c1)Oc1ccc(cc1)C[C@@H]3N(C)CC2)N(C)CC4 | 1530 |  |
| COc1cc2c3cc1Oc1c(OC)c(OC)cc4c1[C@@H](Cc1ccc(OS(=O)(=O)c5ccccc5)c(c1)Oc1ccc(cc1)C[C@@H]3N(C)CC2)N(C)CC4 | 1990 |  |
| COc1cc2c3cc1Oc1c(OC)c(OC)cc4c1[C@@H](Cc1ccc(OC(=O)Cc5ccccc5)c(c1)Oc1ccc(cc1)C[C@@H]3N(C)CC2)N(C)CC4 | 2230 |  |
| COc1cc2c3cc1Oc1c(OC)c(OC)cc4c1[C@@H](Cc1ccc(OC(=O)c5ccccc5Br)c(c1)Oc1ccc(cc1)C[C@@H]3N(C)CC2)N(C)CC4 | 780 |  |
| COc1cc2c3cc1Oc1c(OC)c(OC)cc4c1[C@@H](Cc1ccc(OC(=O)c5ccc(Cl)cc5)c(c1)Oc1ccc(cc1)C[C@@H]3N(C)CC2)N(C)CC4 | 980 | inhibition (K562 [1]): Active; inhibition (K562 [8]): Active |
| COc1cc2c3cc1Oc1c(OC)c(OC)cc4c1[C@@H](Cc1ccc(OC(=O)c5ccccc5Cl)c(c1)Oc1ccc(cc1)C[C@@H]3N(C)CC2)N(C)CC4 | 600 |  |
| COc1cc2c3cc1Oc1c(OC)c(OC)cc4c1[C@@H](Cc1ccc(OCc5ccc(Br)cc5)c(c1)Oc1ccc(cc1)C[C@@H]3N(C)CC2)N(C)CC4 | 710 |  |
| COc1cc2c3cc1Oc1c(OC)c(OC)cc4c1[C@@H](Cc1ccc(OCc5ccc([N+](=O)[O-])cc5)c(c1)Oc1ccc(cc1)C[C@@H]3N(C)CC2)N(C)CC4 | 360 |  |

| SMILES | IC50 (K562 [10]) [nM] | also measured |
| --- | --- | --- |
| COc1cc2c3cc1Oc1c(OC)c(OC)cc4c1[C@@H](Cc1ccc(OCCCBr)c(c1)Oc1ccc(cc1)C[C@@H]3N(C)CC2)N(C)CC4 | 1660 |  |
| COc1cc2c3cc1Oc1c(OC)c(OC)cc4c1[C@@H](Cc1ccc(OC(=O)c5cccc(CCl)c5)c(c1)Oc1ccc(cc1)C[C@@H]3N(C)CC2)N(C)CC4 | 500 |  |
| COc1cc2c3cc1Oc1c(OC)c(OC)cc4c1[C@@H](Cc1ccc(OC(=O)c5ccc(Br)cc5)c(c1)Oc1ccc(cc1)C[C@@H]3N(C)CC2)N(C)CC4 | 400 |  |
| C=C(C)C(=O)Oc1ccc2cc1Oc1ccc(cc1)C[C@H]1c3cc(c(OC)cc3CCN1C)Oc1c(OC)c(OC)cc3c1[C@@H](C2)N(C)CC3 | 3810 |  |
| COc1ccc(C(=O)Oc2ccc3cc2Oc2ccc(cc2)C[C@H]2c4cc(c(OC)cc4CCN2C)Oc2c(OC)c(OC)cc4c2[C@@H](C3)N(C)CC4)cc1 | 550 | inhibition (K562 [1]): Active; inhibition (K562 [8]): Active |
| CCOCCCCOc1ccc2cc1Oc1ccc(cc1)C[C@H]1c3cc(c(OC)cc3CCN1C)Oc1c(OC)c(OC)cc3c1[C@@H](C2)N(C)CC3 | 4080 |  |
| COc1cc2c3cc1Oc1c(OC)c(OC)cc4c1[C@@H](Cc1ccc(OC(=O)c5cc6ccccc6[nH]5)c(c1)Oc1ccc(cc1)C[C@@H]3N(C)CC2)N(C)CC4 | 460 |  |
| COc1cc2c3cc1Oc1c(OC)c(OC)cc4c1[C@@H](Cc1ccc(O)c(c1)Oc1ccc(cc1)C[C@@H]3N(C)CC2)N(C)CC4 [BERBAMINE] | 8930 | inhibition (K562 [1]): Active; inhibition (K562 [8]): Active |
| COc1cc2c3cc1Oc1c(OC)c(OC)cc4c1[C@@H](Cc1ccc(OS(C)(=O)=O)c(c1)Oc1ccc(cc1)C[C@@H]3N(C)CC2)N(C)CC4 | 4740 |  |
| COc1cc2c3cc1Oc1c(OC)c(OC)cc4c1[C@@H](Cc1ccc(OC(=O)c5ccco5)c(c1)Oc1ccc(cc1)C[C@@H]3N(C)CC2)N(C)CC4 | 2780 |  |
| COc1cc2c3cc1Oc1c(OC)c(OC)cc4c1[C@@H](Cc1ccc(OC(=O)Cc5cc(F)c(F)cc5F)c(c1)Oc1ccc(cc1)C[C@@H]3N(C)CC2)N(C)CC4 | 3020 |  |
| CCOc1ccc2cc1Oc1ccc(cc1)C[C@H]1c3cc(c(OC)cc3CCN1C)Oc1c(OC)c(OC)cc3c1[C@@H](C2)N(C)CC3 | 3140 |  |
| COc1cc2c3cc1Oc1c(OC)c(OC)cc4c1[C@@H](Cc1ccc(OC(=O)CCl)c(c1)Oc1ccc(cc1)C[C@@H]3N(C)CC2)N(C)CC4 | 2700 |  |
| COc1cc2c3cc1Oc1c(OC)c(OC)cc4c1[C@@H](Cc1ccc(OCc5ccccc5)c(c1)Oc1ccc(cc1)C[C@@H]3N(C)CC2)N(C)CC4 | 800 |  |
| COc1cc2c3cc1Oc1c(OC)c(OC)cc4c1[C@@H](Cc1ccc(OC(C)=O)c(c1)Oc1ccc(cc1)C[C@@H]3N(C)CC2)N(C)CC4 | 6600 |  |
| COc1cc2c3cc1Oc1c(OC)c(OC)cc4c1[C@@H](Cc1ccc(OC(=O)c5cccc(F)c5)c(c1)Oc1ccc(cc1)C[C@@H]3N(C)CC2)N(C)CC4 | 1970 |  |
